# Measured values as given in ChEMBL document CHEMBL3526153, “Metabolism of gambogic acid in rats: a rare intestinal metabolic pathway responsible for its final disposition” (Drug Metab Dispos, 2011).
# Key:
# [1] = Retention time of the compound in Sprague-Dawley rat bile treated with gambogic acid at 4 mg/kg, iv measured over 24 hrs by LC-DAD-MS/MS analysis; type: ADME, organism-based; set-up: dose 4 mg/kg, route intravenous; conditions: in vivo
# How it was run: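 SD rats, n=4, bile-duct cannulated under chloral hydrate and allowed 1 h recovery. GA 4 mg/kg i.v.; bile collected on ice, pooled 0–24 h. C18 LC-DAD-MS/MS at 0.25 mL/min with acetonitrile gradient (38% to 80%) in 10 mM ammonium acetate, 40 °C, negative ESI.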
# [2] = Drug level in rat liver microsomes assessed as CYP450-mediated compound formation treated with gambogic acid at 50 uM preincubated for 10 mins followed by NADPH addition measured after 1 hr by LC-DAD-MS/MS analysis; type: ADME
# How it was run: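 GA 50 µM with rat liver microsomes 1.0 mg/mL in 0.1 M PBS pH 7.4, pre-incubated 10 min at 37 °C. Started with NADPH (6.0 mM final) and run 1 h at 37 °C. Controls lacked NADPH or microsomes; duplicate. Stopped with ice-cold acetonitrile, centrifuged, supernatant dried and reconstituted. Isocratic LC (65% acetonitrile), negative-ion ESI MS/MS.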
# [3] = Drug level in Sprague-Dawley rat feces treated with gambogic acid at 4 mg/kg, iv measured over 24 hrs by LC-DAD-MS/MS analysis; type: ADME, organism-based; set-up: dose 4 mg/kg, route intravenous; conditions: in vivo
# How it was run: (§1)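 SD rats (250 ± 20 g), n=4, given GA 4 mg/kg i.v. via tail vein in 2 mL; feces pooled 0–24 h and stored at −20 °C. Feces (0.6 g) homogenized in 50% acetonitrile, sonicated, centrifuged, filtered, then ethyl acetate extraction. Analysed by C18 LC-DAD-MS/MS (gradient 38–80% acetonitrile, 10 mM ammonium acetate, 40 °C), negative ESI.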
# [4] = system: Plasma; assay: Drug level in Sprague-Dawley rat plasma treated with gambogic acid at 4 mg/kg, iv measured over 4 hrs by LC-DAD-MS/MS analysis; type: ADME, organism-based; set-up: dose 4 mg/kg, route intravenous; conditions: in vivo
# How it was run: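 Six SD rats given GA 4 mg/kg i.v. via tail vein. Tail blood taken into heparin at 0.033–4 h; plasma separated at 3000 × g, 4 °C, and pooled 0–4 h. 1 mL extracted with 4 mL ethyl acetate, dried, reconstituted. Isocratic 68% acetonitrile, LC-MS/MS in negative ESI.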
# [5] = Drug level in PBS buffer treated with gambogic acid at 50 uM preincubated for 10 mins followed by NADPH addition measured after 1 hr by LC-DAD-MS/MS analysis in absence of liver microsomes; type: physicochemical
# How it was run: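 Control incubation with no microsomes: GA 50 μM (added in 5.0 μL acetonitrile) in 0.1 M PBS pH 7.4, 1.0 mL, preincubated 10 min at 37 °C with shaking. NADPH added to 6.0 mM final, then 1 h at 37 °C, duplicate. Stopped with ice-cold acetonitrile, centrifuged, supernatant dried under N2, reconstituted in mobile phase. LC-MS/MS with negative ESI, isocratic 65% acetonitrile.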
# [6] = Drug level in Sprague-Dawley rat gut treated with gambogic acid at 4 mg/kg, iv; type: ADME, organism-based; set-up: dose 4 mg/kg, route intravenous; conditions: in vivo
# [7] = Retention time of the compound in Sprague-Dawley rat feces treated with gambogic acid at 4 mg/kg, iv measured over 24 hrs by LC-DAD-MS/MS analysis; type: ADME, organism-based; set-up: dose 4 mg/kg, route intravenous; conditions: in vivo; how it was run: as §1
# [8] = Drug level in intestine (unknown origin) treated with gambogic acid; type: ADME, tissue-based
# How it was run: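 Intestinal contents from undosed rats homogenized in 5 mL water. 100 μL of 1.0 mg/mL GA solution added, incubated about 24 h at 37 °C, duplicate. 1.0 mL extracted with ethyl acetate. LC-MS/MS with negative ESI, SIM at m/z 709.3 plus full and product-ion scans, acetonitrile gradient 50–90%.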
# [9] = system: Liver microsome; assay: Drug level in rat liver microsomes treated with gambogic acid at 50 uM preincubated for 10 mins followed by UDPGA addition measured after 2 hrs by LC-MS/MS analysis; type: ADME
# How it was run: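 Rat liver microsomes 1.0 mg/mL pretreated with alamethicin 50 μg/mg protein. GA 50 μM, saccharic acid-1,4-lactone 6 mM, in 0.05 M Tris-HCl pH 7.4. Preincubated 10 min at 37 °C, started with UDPGA (6.0 mM final), run 2 h at 37 °C, duplicate. Quenched with ice-cold acetonitrile. LC-MS/MS in negative ESI with acetonitrile gradient 50–95%.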
smiles,measurement,setting,value
CC(C)=CCC[C@]1(C)C=Cc2c(O)c3c(c(CC=C(C)C)c2O1)O[C@]12[C@H]4C[C@H](C(=O)[C@]1(C/C=C(/C)C(=O)O[C@@H]1O[C@H](CO)[C@@H](O)[C@H](O)[C@H]1O)OC4(C)C)C1OC12C3=O (stereo not given in full),Retention_time,[1],39 min
CC(C)=CCC[C@]1(C)C=Cc2c(O)c3c(c(CC=C(C)C)c2O1)O[C@]12C(C3=O)C(O[C@@H]3O[C@H](CO)[C@@H](O)[C@H](O)[C@H]3O)[C@@H]3C[C@H]1C(C)(C)O[C@@]2(C/C=C(/C)C(=O)O)C3=O (stereo not given in full),Retention_time,[1],38.7 min
CC(C)=CCC[C@]1(C)C=Cc2c(O)c3c(c(CC=C(C)C)c2O1)O[C@]12C(=C[C@@H]4C[C@H]1C(C)(C)O[C@@]2(C/C=C(/C)C(=O)O[C@@H]1O[C@H](CO)[C@@H](O)[C@H](O)[C@H]1O)C4=O)C3=O,Retention_time,[1],40.3 min
CC(C)=CCC[C@]1(C)C=Cc2c(O)c3c(c(CC=C(C)C)c2O1)O[C@]12C(C3=O)C(O)[C@@H]3C[C@H]1C(C)(C)O[C@@]2(C/C=C(/C)C(=O)O)C3=O (stereo not given in full),Retention_time,[1],39.5 min
same,Drug metabolism,[2],metabolite_detected
same,Drug metabolism,[3],metabolite_detected
same,Drug metabolism,[4],metabolite_detected
same,Drug metabolism,[5],metabolite_detected
CC(C)=CCC[C@]1(C)C=Cc2c(O)c3c(c(CC=C(C)C)c2O1)O[C@]12[C@H]4C[C@H](C(=O)[C@]1(C/C=C(/C)C(=O)O)OC4(C)C)C1OC12C3=O (stereo not given in full),Retention_time,[1],43.8 min
same,Drug metabolism,[2],metabolite_detected
same,Drug metabolism,[3],metabolite_detected
CC(C)=CCC[C@]1(C)C=Cc2c(O)c3c(c(CC=C(C)C)c2O1)O[C@]12C(C3=O)[C@H](S(=O)(=O)O)[C@@H]3C[C@H]1C(C)(C)O[C@@]2(C/C=C(/C)C(=O)O)C3=O (stereo not given in full),Drug metabolism,[6],metabolite_detected
same,Retention_time,[7],16.9 min
same,Drug metabolism,[8],metabolite_detected
CC(C)=CCC[C@]1(C)C=Cc2c(O)c3c(c(CC=C(C)C)c2O1)O[C@]12C(C3=O)[C@@H](S(=O)(=O)O)[C@@H]3C[C@H]1C(C)(C)O[C@@]2(C/C=C(/C)C(=O)O)C3=O (stereo not given in full),Drug metabolism,[6],metabolite_detected
same,Retention_time,[7],19.4 min
same,Drug metabolism,[8],metabolite_detected
CC(C)=CCC[C@]1(C)C=Cc2c(O)c3c(c(CC=C(C)C)c2O1)O[C@]12C(=C[C@@H]4C[C@H]1C(C)(C)O[C@@]2(C/C=C(/C)C(=O)O[C@@H]1O[C@H](C(=O)O)[C@@H](O)[C@H](O)[C@H]1O)C4=O)C3=O,Retention_time,[1],23.6 min
same,Drug metabolism,[3],metabolite_detected
same,Drug metabolism,[9],metabolite_detected
